Values belong to the compound of their own block, whether it stands above or below them.
Legend:
[1] = tested on: SW-620; experiment: In vitro cytotoxicity against human colon SW-620 cancer cell line; format: functional
[2] = tested on: Hs-578T; experiment: In vitro cytotoxicity against human breast Hs 578.T cancer cell line; format: functional
[3] = tested on: SF-295; experiment: In vitro cytotoxicity against human CNS SF-295 cancer cell line; format: functional
[4] = tested on: NCI-H522; experiment: In vitro cytotoxicity against human non-small cell lung NCI-H522 cancer cell line; format: functional
[5] = tested on: Nucleic Acid; experiment: DNA binding ability by thermal denaturation studies using calf thymus DNA after incubation at 37 degree C for 0 hour; format: nucleic-acid assay; conditions: Bos taurus
[6] = tested on: SR; experiment: In vitro cytotoxicity against human leukemia SR cancer cell line; format: functional
[7] = tested on: SF-268; experiment: In vitro cytotoxicity against human CNS SF-268 cancer cell line; format: functional
[8] = tested on: Nucleic Acid; experiment: DNA binding ability by thermal denaturation studies using calf thymus DNA after incubation at 37 degree C for 36 hour; format: nucleic-acid assay; conditions: Bos taurus
Outline: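 Calf thymus DNA 100 µM with PBD 20 µM (1:5 [PBD]:[DNA]) in 10 mM sodium phosphate + 1 mM EDTA, pH 7.00, incubated at 37 °C for 0, 18 or 36 h. Thermal melting measured; ΔTm taken relative to CT-DNA alone, whose Tm is the mean of 10 separate determinations.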

[9] = tested on: MCF7; experiment: In vitro anticancer activity was evaluated for the percentage growth of human breast MCF-7 cell line; format: functional
Outline: (§1)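 Each cell line received a single dose of 10^-4 M, and the read-out was percentage growth.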

[10] = tested on: SF-268; experiment: In vitro anticancer activity was evaluated for the percentage growth of human (CNS) SF-268 cell line; format: functional; outline: as §1
[11] = tested on: UO-31; experiment: In vitro cytotoxicity against human renal UO-31 cancer cell line; format: functional
[12] = tested on: Nucleic Acid; experiment: DNA binding ability by thermal denaturation studies using calf thymus DNA after incubation at 37 degree C for 18 hour; format: nucleic-acid assay; conditions: Bos taurus
[13] = tested on: CCRF-CEM; experiment: In vitro cytotoxicity against human leukemia CCRF-CEM cancer cell line; format: functional
[14] = tested on: NCI-H460; experiment: In vitro anticancer activity was evaluated for the percentage growth of human lung NCI-H460 cell line; format: functional; outline: as §1

SMILES: COc1cc2c(cc1O)N=C[C@@H]1C[C@H](F)CN1C2=O
GI50 [1]: 1190 nM
GI50 [2]: 10 nM
GI50 [3]: 320 nM
GI50 [4]: 410 nM
ΔTm [5]: 0.3 °C
GI50 [6]: 200 nM
GI50 [7]: 350 nM
ΔTm [8]: 2.2 °C
Growth [9]: 0%
Growth [10]: 0%
GI50 [11]: 170 nM
ΔTm [12]: 1 °C
GI50 [13]: 300 nM
Growth [14]: 0%

SMILES: COc1cc2c(cc1OCCCOc1cc3c(cc1OC)C(=O)N1C[C@@H](F)C[C@H]1C=N3)N=C[C@@H]1C[C@H](F)CN1C2=O
GI50 [1]: 4200 nM
GI50 [3]: 1960 nM
GI50 [4]: 1880 nM
ΔTm [5]: 3.1 °C
GI50 [6]: 1540 nM
GI50 [7]: 2200 nM
ΔTm [8]: 6.16 °C
Growth [9]: 0%
Growth [10]: 0%
GI50 [11]: 2400 nM
ΔTm [12]: 4.9 °C
Growth [14]: 0%

SMILES: COc1cc2c(cc1OCCCCCOc1cc3c(cc1OC)C(=O)N1C[C@@H](F)C[C@H]1C=N3)N=C[C@@H]1C[C@H](F)CN1C2=O
GI50 [1]: 20 nM
GI50 [2]: < 10 nM
GI50 [3]: < 10 nM
GI50 [4]: < 10 nM
ΔTm [5]: 14.2 °C
GI50 [6]: < 10 nM
GI50 [7]: < 10 nM
ΔTm [8]: 17.4 °C
Growth [9]: 0%
Growth [10]: 0%
GI50 [11]: < 10 nM
ΔTm [12]: 16 °C
GI50 [13]: < 10 nM
Growth [14]: 0%

SMILES: COc1cc2c(cc1OCCCOc1cc3c(cc1OC)C(=O)N1CCC[C@H]1C=N3)N=C[C@@H]1CCCN1C2=O
ΔTm [5]: 10.2 °C

SMILES: COc1cc2c(cc1O)N=C[C@@H]1CCCN1C2=O
ΔTm [5]: 0.3 °C
ΔTm [12]: 0.7 °C

The next lines start with results.

ΔTm [5]: 0.6 °C
ΔTm [8]: 2.25 °C
ΔTm [12]: 1.5 °C
SMILES: COc1cc2c(cc1O)N=C[C@@H]1C[C@@H](F)CN1C2=O

ΔTm [5]: 1.1 °C
ΔTm [8]: 2.5 °C
ΔTm [12]: 2 °C
SMILES: COc1cc2c(cc1OCc1ccccc1)N=C[C@@H]1C[C@H](F)CN1C2=O
GI50 [1]: < 10 nM
GI50 [2]: < 10 nM
GI50 [3]: 30 nM
GI50 [4]: < 10 nM
GI50 [6]: < 10 nM
GI50 [7]: 10 nM
Growth [9]: 0%
Growth [10]: 19%
GI50 [11]: < 10 nM
GI50 [13]: < 10 nM
Growth [14]: 1%

ΔTm [5]: 4.6 °C
ΔTm [8]: 13.8 °C
ΔTm [12]: 12.3 °C
SMILES: COc1cc2c(cc1OCCCCOc1cc3c(cc1OC)C(=O)N1C[C@@H](F)C[C@H]1C=N3)N=C[C@@H]1C[C@H](F)CN1C2=O
